ChEMBL document CHEMBL1123330, “Synthesis and antitumor activities of unsymmetrically substituted 1,4-bis[(aminoalkyl)amino]anthracene-9,10-diones and related systems” (1986)
Converted amounts (≈) assume the structure as drawn.

System: L1210
Assay: In vitro inhibition of L1210 cell growth.
Assay type: functional
Settings: Mus musculus, read-out: ID50 (the source's name)
How it was run: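 Murine L1210 leukemia cells grown in suspension in McCoy's 5A with 10% horse serum, glutamine, penicillin, streptomycin; 37 °C, 10% CO2. Compound in Me2SO added to 10^5 cells/tube to final 0.01, 0.1 and 10 μg/mL; 7 h continuous exposure.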

IC50 [µg/mL]	Compound
> 10	COc1ccc(NCCNC(C)=O)c2c1C(=O)c1ccccc1C2=O
9 (≈ 23.7 µM)	COc1ccc(NCCCCCNC(C)=O)c2c1C(=O)c1ccccc1C2=O
> 10	COc1ccc(NCCCCNC(C)=O)c2c1C(=O)c1ccccc1C2=O
0.03 (≈ 0.071 µM)	CC(=O)NCCCCNc1ccc(NCCN(C)C)c2c1C(=O)c1ccccc1C2=O
1.8 (≈ 5.55 µM)	COc1ccc(NCCCCN)c2c1C(=O)c1ccccc1C2=O
2.8 (≈ 9.02 µM)	COc1ccc(NCCCN)c2c1C(=O)c1ccccc1C2=O
> 10	COc1ccc(NCCCNC(C)=O)c2c1C(=O)c1ccccc1C2=O

The remaining lines, values behind:

Compound	IC50 [µg/mL]
COc1ccc(NCCCCNC(=O)OCc2ccccc2)c2c1C(=O)c1ccccc1C2=O	> 10
CN(C)CCCNc1ccc(NCCCCNC(=O)OCc2ccccc2)c2c1C(=O)c1ccccc1C2=O	0.29 (≈ 0.549 µM)
CN(C)CCNc1ccc(NCCCCN)c2c1C(=O)c1ccccc1C2=O	0.0045 (≈ 0.0118 µM)
COc1ccc(NCCN)c2c1C(=O)c1ccccc1C2=O	2.5 (≈ 8.44 µM)
CC(=O)NCCCNc1ccc(NCCN(C)C)c2c1C(=O)c1ccccc1C2=O	0.4 (≈ 0.979 µM)
CN(C)CCCNc1ccc(NCCCCN)c2c1C(=O)c1ccccc1C2=O	0.18 (≈ 0.456 µM)
CC(=O)NCCCCCNc1ccc(NCCN(C)C)c2c1C(=O)c1ccccc1C2=O	2.3 (≈ 5.27 µM)
CN(C)CCNc1ccc(NCCCCNC(=O)OCc2ccccc2)c2c1C(=O)c1ccccc1C2=O	0.88 (≈ 1.71 µM)
CN(C)CCNc1ccc(NCCCN)c2c1C(=O)c1ccccc1C2=O	0.05 (≈ 0.136 µM)
CC(=O)NCCNc1ccc(NCCN(C)C)c2c1C(=O)c1ccccc1C2=O	2.05 (≈ 5.2 µM)
